Measurements pooled from the literature.
Target: Dual serine/threonine and tyrosine protein kinase (DSTYK, Homo sapiens, UniProt Q6XUX3)
Sequence (Q6XUX3 1-929, as in one of the studies): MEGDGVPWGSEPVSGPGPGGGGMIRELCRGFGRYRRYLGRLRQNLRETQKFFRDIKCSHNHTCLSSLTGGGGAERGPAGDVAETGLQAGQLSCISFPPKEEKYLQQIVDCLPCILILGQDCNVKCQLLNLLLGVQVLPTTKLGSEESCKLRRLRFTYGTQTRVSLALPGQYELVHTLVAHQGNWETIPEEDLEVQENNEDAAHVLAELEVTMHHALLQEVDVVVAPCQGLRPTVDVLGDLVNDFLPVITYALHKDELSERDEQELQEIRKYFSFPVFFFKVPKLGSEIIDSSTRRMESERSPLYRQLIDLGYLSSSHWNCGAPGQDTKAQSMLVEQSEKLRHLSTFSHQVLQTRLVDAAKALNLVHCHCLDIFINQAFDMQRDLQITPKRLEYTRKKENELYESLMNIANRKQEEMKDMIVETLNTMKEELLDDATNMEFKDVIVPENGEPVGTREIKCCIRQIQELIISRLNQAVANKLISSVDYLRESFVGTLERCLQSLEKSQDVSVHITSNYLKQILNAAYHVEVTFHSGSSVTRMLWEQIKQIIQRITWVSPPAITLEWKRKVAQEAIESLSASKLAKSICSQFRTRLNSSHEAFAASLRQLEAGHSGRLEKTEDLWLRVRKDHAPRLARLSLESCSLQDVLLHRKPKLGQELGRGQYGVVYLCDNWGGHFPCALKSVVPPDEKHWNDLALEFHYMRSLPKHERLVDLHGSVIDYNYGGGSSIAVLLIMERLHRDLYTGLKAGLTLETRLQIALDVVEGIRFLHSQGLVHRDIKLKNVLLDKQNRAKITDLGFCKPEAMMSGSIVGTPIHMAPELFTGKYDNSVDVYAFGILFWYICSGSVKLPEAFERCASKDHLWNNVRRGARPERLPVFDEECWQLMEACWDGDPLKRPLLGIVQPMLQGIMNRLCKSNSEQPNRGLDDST

| SMILES | effect on | action | technique | concentration | endpoint | result |
| --- | --- | --- | --- | --- | --- | --- |
| O=C(Nc1cnn(-c2csc(C(=O)NC3COC3)c2)c1)Nc1ccccc1Cl | enzyme activity | inhibitor |  | 5 µM | remaining activity | 102% |
| Cc1ccc(C(=O)Nc2ccc(CN3CCN(C)CC3)c(C(F)(F)F)c2)cc1C#Cc1cnc2cccnn12 | enzyme activity | inhibitor |  | 23.5 nM | remaining activity | 95% |
| Cc1cnn2ncc(-c3ccnc(N(C)C)n3)c2c1 | binding |  |  | 1 µM | remaining binding | 97% |
| Cc1cc(-n2nc(Cc3cc(F)cc(C(F)(F)F)c3)nc2C)ccc1C(N)=O | cell-free assay |  | competition with immobilised ligand | 1 µM | remaining binding | 97% |
| Cc1sc(C(=O)NC2COC2)cc1-n1cc(NC(=O)Nc2c(F)cccc2Cl)cn1 | enzyme activity | inhibitor |  | 10 µM | remaining activity | 96.6% |
| CC(C)(O)[C@H]1CC[C@H](Nc2ccc3ncc(-c4cccc(C(F)(F)F)c4)n3n2)CC1 | enzyme activity | inhibitor |  | 1 µM | remaining activity | 97.1% |
| O=C1Nc2ccc(Cl)cc2C1=Cc1cc(Cl)c(O)c(Cl)c1 | cell-free assay |  |  | 0.5 µM | remaining signal | 89.6% |
| CCCOc1ccc([C@H]2[C@H](C(=O)O)[C@@H](c3ccc4c(c3)OCO4)CN2CC(=O)Nc2c(CC)cccc2CC)cc1 | cell-free assay |  | competition with immobilised ligand | 1 µM | remaining binding | 73% |
| N#CCCc1ccc2c(c1)-c1[nH]c3ccc([N+](=O)[O-])cc3c1CC(=O)N2 | cell-free assay |  |  | 0.5 µM | remaining signal | 67.1% |
| CC(C)(C)c1nc2c(s1)c1nc(N)ncc1c1ccc(NS(=O)(=O)c3c(F)cccc3F)c(F)c12 | enzyme activity | inhibitor | radiometric | 1 µM | remaining activity | 83% |
| Nc1ncnc2occ(-c3ccc(NC(=O)Nc4cc(C(F)(F)F)ccc4F)cc3)c12 | cell-free assay | inhibitor |  | 20 µM | remaining signal | 2.8% |
| CSc1cccnc1N1CCN(Cc2nc3ccccc3[nH]2)CC1 | cell-free assay |  | competition with immobilised ligand | 1 µM | remaining binding | 76% |
| Cc1ccc(Nc2nccc(N(C)c3ccc4c(C)n(C)nc4c3)n2)cc1S(N)(=O)=O | enzyme activity | inhibitor |  | 0.5 µM | remaining activity | 94.3% |
| CC(C)(C)c1nc(-c2cccc(NS(=O)(=O)c3c(F)cccc3F)c2F)c(-c2ccnc(N)n2)s1 | enzyme activity | inhibitor | radiometric | 1 µM | remaining activity | 82% |
| CC1=C(C#N)[C@@H](c2ccc3[nH]nc(C)c3c2)C(C#N)=C(c2ccc(Cl)cc2)N1 | cell-free assay |  | competition with immobilised ligand | 1 µM | remaining binding | 100% |
